GRK2 inh: compounds blocking aptamer binding on GRK2 – biochemical, human GRK2, bead flow cytometry, HTS, primary screen; 330,000 compounds, 0.59% hits; inhibition of aptamer binding, % at 10 µM; Beta-adrenergic receptor kinase 1 (Homo sapiens), P25098; FAM-aptamer displacement from GRK2;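 active = inhibition of aptamer binding above 40%, roughly 3 SD of noise, on plates passing a quality check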;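 note: median bead fluorescence of bound FAM aptamer so fluorescent compounds give negative values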
ARNT-TACC3 inh: disruptors of ARNT/TACC3 protein interaction, primary screen, biochemical, AlphaScreen, single concentration | inhibition, % at 9.99 µM | AID 623870, 2012 | 390,000 compounds, 0.66% hits | AlphaScreen His-ARNT PAS-B/GST-TACC3 binding, luminescence; TACC3 fragment carries E629A point mutation | Transforming acidic coiled-coil-containing protein 3 (Homo sapiens), Q9Y6A5;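 active = mean inhibition of replicates at least 50% and at least half of replicates each reaching 50%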;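 note: 0% = complete ARNT plus TACC3 wells and 100% = ARNT alone without TACC3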
Tn7 DDE FP: inhibitors of Tn7 peptide binding to fibrin DD(E), primary screen, biochemical, fluorescence polarization, human fibrin, Tn7 probe | Fibrinogen beta chain (Homo sapiens), P02675 | FP displacement of FITC-Tn7 peptide from fibrin DD(E); 0% = median of compound wells per plate | inhibition, % at 8.3 µM | 370,000 compounds, 0.13% hits | AID 720508, 2013;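 active = inhibition above the mean of compounds falling within the control limits plus 3 SD of them, cut at about 14% in these data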;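 note: 0% = plate median of compound wells and 100% = 10 µM Aha-Tn7 peptide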
Target sequence (P02675 whole entry, looked up): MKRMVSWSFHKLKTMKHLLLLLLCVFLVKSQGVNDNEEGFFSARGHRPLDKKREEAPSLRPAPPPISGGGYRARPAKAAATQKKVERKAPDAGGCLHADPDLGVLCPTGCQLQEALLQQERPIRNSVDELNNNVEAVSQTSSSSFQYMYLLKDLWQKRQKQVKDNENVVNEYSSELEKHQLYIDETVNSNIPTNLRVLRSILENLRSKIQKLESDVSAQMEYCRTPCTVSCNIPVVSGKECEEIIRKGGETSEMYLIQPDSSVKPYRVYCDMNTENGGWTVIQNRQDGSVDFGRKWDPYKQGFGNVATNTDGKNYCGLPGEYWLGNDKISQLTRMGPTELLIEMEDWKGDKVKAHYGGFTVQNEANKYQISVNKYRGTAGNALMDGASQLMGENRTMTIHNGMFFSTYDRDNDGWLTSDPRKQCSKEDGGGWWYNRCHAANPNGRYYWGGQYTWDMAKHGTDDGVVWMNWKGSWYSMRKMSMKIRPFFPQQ
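Test system: human clot-derived fibrin DD(E) complex / Quantity: 2 µM final DD(E) protein / Incubation: 10 min plus 3 h, room temperature / Measured by: fluorescence polarization / Benchmarks: high control of 10 µM Aha-Tn7 peptide / Replicates: singlicate testing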
Tn6 DDE FP: inhibitors of Tn6 peptide binding to fibrin DD(E), primary screen, biochemical, fluorescence polarization, human fibrin, Tn6 probe | Fibrinogen beta chain (Homo sapiens), P02675 | Fibrin DD(E) TRITC-Tn6 fluorescence polarization displacement | inhibition, % at 8.3 µM | 370,000 compounds, 0.21% hits | AID 720509, 2013;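 active = inhibition above a per-campaign cutoff: mean of compounds within control limits plus 3 SD, cut at about 15% in these data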;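 note: 0% = median of all compound wells on the plate and 100% = blocking peptide control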
CAL PDZ FP-1: CAL PDZ peptide-binding inhibitors, primary screen, biochemical, fluorescence polarization, Cer-tagged CAL PDZ, HTS. AID 504414, 2011. purified CAL PDZ, TMR-peptide fluorescence polarization, 1 h. inhibition, % at 20 µM. Golgi-associated PDZ and coiled-coil motif-containing protein (Homo sapiens), Q9HD26. 330,000 compounds, 0.02% hits;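 active = highest replicate inhibition of at least 40%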;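 note: plate controls were DMSO neutral control wells for no effect and unlabeled competitor peptide control wells for full effect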
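Test system: tagged CAL PDZ domain / Buffer or medium: sodium phosphate/NaCl buffer pH 7.4 with TCEP, IgG, Thesit / Reagent: TMR-labelled reporter peptide T*-PRC34 bound in PDZ groove / Compound dosing: single point, 20 µM / Schedule: 1 h incubation at room temperature before polarization reading / Technique: fluorescence polarization (mP) / Benchmarks: unlabelled peptide, DMSO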
CAL PDZ FP-2: untagged CAL PDZ binding inhibitors, primary screen, biochemical, fluorescence polarization, HTS. purified CAL PDZ, TMR-peptide fluorescence polarization, 1 h. inhibition, % at 24.9 µM. 300,000 compounds, 0.92% hits. AID 602252, 2012;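 active = mean inhibition of at least 30% with at least half of replicates also reaching 30%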;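 note: 0% = DMSO neutral control and 100% = excess unlabeled competitor peptide PRC23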
An asterisk follows results filed as active; x = not tested or not shown; + = active, no number. Shown are actives, neighbours in structure and some others; about 1.8% of the full set was active somewhere.

SMILES | GRK2 inh | ARNT-TACC3 inh | Tn7 DDE FP | Tn6 DDE FP | CAL PDZ FP-1 | CAL PDZ FP-2
CC(=O)NC(Cc1ccc(F)cc1)C(=O)NC1CCN(S(=O)(=O)c2ccccc2)CC1 (stereo not given) | 5 | -4 | 6 | 5 | -2 | -3
Cc1ccc(/C=C2/Sc3ccc(C(=O)NCc4ccccn4)cc3NC2=O)cc1 | 0 | -2 | -8 | -5 | 0 | -3
CCOC(=O)[C@]12CCCCC/C=C\1N(Cc1ccc(OC)cc1)C(=O)[C@H]2CC(=O)N1CCC(c2ccccc2)CC1 | x | x | -10 | -3 | x | x
Cc1ccc(S(=O)(=O)N(C)CC(=O)NCCCn2nc(C)cc2C)cc1 | 0 | -11 | -4 | -6 | 1 | 62*
O=C(O)/C=C/c1ccc(S(=O)(=O)Nc2ccccc2C(=O)Nc2ccc(F)cc2)cc1 | 1 | 47* | 0 | -3 | 0 | -4
C[C@@H](NC(=O)C[C@H]1C[C@H]2c3cc(NS(C)(=O)=O)ccc3O[C@H]2[C@H](CO)O1)c1ccccc1 | x | -8 | x | x | x | x
CCC(=O)c1cc2c(C)cc(=O)oc2c(C)c1OC(=O)C(C)C | 1 | -6 | -9 | -6 | -1 | -4
Cc1ccc2c(c1)CC1(CN2C)C(=O)OC2(CCCCC2)OC1=O | 1 | -4 | 0 | -3 | 0 | 78*
CS(=O)(=O)N1CCc2cc(C(=O)OCC(=O)c3ccccc3)ccc21 | 2 | -2 | 8 | -6 | -2 | 98*
CC1(C)Oc2ccc3ccc(=O)oc3c2/C(=C/NNC(N)=S)C1=O | 1 | 75* | -3 | -2 | 1 | -6
CC(C)NC(=O)N(C)C[C@@H]1Oc2ccc(NC(=O)CCCCCC(=O)Nc3ccccc3N)cc2CC(=O)N([C@@H](C)CO)C[C@@H]1C | x | 0 | x | x | x | x
CC(=O)OCC(=O)C1(O)CCC2C3CC(F)C4=CC(=O)CCC4(C)C3C(O)CC21C (stereo not given) | x | -4 | 1 | -3 | 1 | 86*
O=C(NCCO)C1(C(=O)C2CC2)CC(c2ccccc2C(F)(F)F)=NO1 (stereo not given) | x | x | -1 | 5 | x | x
O=C(NC1CCCCC1)N[C@H]1CC[C@@H](CCNS(=O)(=O)c2ccccc2)O[C@@H]1CO | x | 5 | x | x | x | x
Cc1ccc(NC(=O)CN(C)C(=O)c2cc(-c3ccco3)nc3ccccc23)cc1 | 83* | 1 | -10 | -1 | -3 | -3
CC(C)C#Cc1ccc2c(c1)O[C@H](CN(C)S(C)(=O)=O)[C@@H](C)CN([C@@H](C)CO)S2(=O)=O | x | -2 | x | x | x | x
CN(C)c1ccc(/C=C(\NC(=O)c2ccccc2)C(=O)NCCCn2ccnc2)cc1 | 0 | 54* | 7 | 4 | -3 | -3
CCC(C)(C(=O)NC1CCCC1)N(C(=O)CC1NC(=O)NC1=O)c1ccc(C)cc1 (stereo not given) | 0 | 0 | 1 | -3 | 0 | 60*
C/C(=N\N1C(=O)CSC1=S)c1ccc(Br)cc1 | 1 | 2 | 0 | 0 | -2 | 44*
CSc1nccc(-c2nn(-c3ccc(C)cc3)ccc2=O)n1 | 0 | 58* | 3 | 2 | -2 | -7
O=C(C[C@@H]1C[C@@H]2c3cc(NC(=O)C4CCOCC4)ccc3O[C@@H]2[C@H](CO)O1)NCC1CC1 | x | -8 | x | x | x | x
COC(=O)C[C@H]1CC[C@@H]2[C@H](COc3ccc(NC(=O)c4cnccn4)cc3C(=O)N2C)O1 | x | 3 | -2 | -4 | x | x
COc1ccc(C2CC(c3ccccc3OC(C)=O)=NN2C(C)=O)cc1 (stereo not given) | 0 | -3 | -5 | -7 | -1 | 91*
Cc1cccc(-n2ncc3c(=O)[nH]c(SCC(=O)N4CC(=O)Nc5ccccc54)nc32)c1 | 5 | -3 | 7 | 1 | 0 | 37*
NS(=O)(=O)c1ccc(S(=O)(=O)N2CCCC2)cc1 | 5 | -3 | -3 | -1 | 0 | -4
SMILES | GRK2 inh | ARNT-TACC3 inh | Tn7 DDE FP | Tn6 DDE FP | CAL PDZ FP-1 | CAL PDZ FP-2
COc1ccc(-c2cc(CNc3nc(NCc4ccccc4OC)nc4ccsc34)on2)cc1 | x | x | 1 | -9 | x | x
O=C(Nc1ccc(Br)cc1)N1CCCC(O)C1 (stereo not given) | 56* | -1 | -6 | -9 | -1 | -5
COc1ccccc1CN(C)S(=O)(=O)c1cccs1 | 0 | -1 | 7 | 9 | -1 | 64*
C/C(CCc1ccco1)=N\NC(=O)CNc1cccc2ccccc12 | 0 | -15 | 2 | -4 | -3 | 4
O=C(/C=C/c1cc[n+](CC(=O)c2ccc3cccc4c3c2CC4)cc1)c1ccc2cccc3c2c1CC3 | 94* | 0 | x | x | -2 | -1
Cc1cc(Br)cn2c(Cc3cccc(Cl)c3)c(-c3cccc(Cl)c3)nc12 | x | x | 3 | 0 | x | x
O=C(NNc1ccccn1)C(=O)NNS(=O)(=O)c1ccc(F)cc1 | 0 | 63* | -4 | 2 | -2 | -1
Cc1cc(/C=N/NC(=O)c2ccccn2)c(C)n1-c1cccc([N+](=O)[O-])c1 | 4 | 68* | 2 | 6 | 0 | 0
COCCn1nnnc1C(C(C)C)N1CCSCC1 (stereo not given) | 0 | -1 | -1 | -6 | -1 | x
Cc1c(C)c2c(OCC(=O)N3CCC[C@H]3C(=O)O)cc3c(c2oc1=O)CCC(C)(C)O3 | 1 | 128* | -4 | 1 | -1 | 0
Nc1c(N(CCC2=CCCCC2)C(=O)COc2ccc([N+](=O)[O-])cc2)c(=O)[nH]c(=O)n1Cc1ccccc1 | x | 3 | 1 | 0 | -1 | 56*
O=C(Nc1ccccc1Cl)c1cc(C2CCCN(C(=O)c3cccc(O)c3)C2)on1 (stereo not given) | x | x | -2 | 2 | x | x
COc1ccc(NC(=O)N(C)C[C@@H]2Oc3ccc(NS(=O)(=O)c4cn(C)cn4)cc3C(=O)N([C@H](C)CO)C[C@H]2C)cc1 | x | + | x | x | x | x
Cc1cccc(NC(=S)N2CCN(C(=O)C3CCCO3)CC2)c1 (stereo not given) | 3 | 0 | 2 | 8 | -2 | 67*
CC(=O)N(C)C[C@@H]1Oc2ncc(-c3cccnc3)cc2C(=O)N([C@H](C)CO)C[C@H]1C | x | -3 | x | x | x | x
